BindingDB's records for doi:10.1021/acs.jmedchem.0c01897 (University of Michigan, 2021)

Biological target: Signal transducer and activator of transcription 3 (Homo sapiens, UniProt P40763)
Experiment: Inhibition of IL-6 induced STAT3 transcriptional activity in human HEK293 cells expressing SIE-luc2P preincubated for overnight followed by IL-6 stimulation and measured after 24 hr by Bio-Glo luciferase reagent based microplate reader assay
How it was run: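 GloResponse SIE-luc2P HEK-293 cells were seeded at 10,000/well and incubated overnight. STAT3 was activated with IL6 (100 ng/ml) for 24 h, then compound was added for 24 h. Bio-Glo luciferase reagent was added and luminescence read after 5 min. IC50 from three independent experiments, mean ± SD.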

Chain of Signal transducer and activator of transcription 3 (P40763 whole entry): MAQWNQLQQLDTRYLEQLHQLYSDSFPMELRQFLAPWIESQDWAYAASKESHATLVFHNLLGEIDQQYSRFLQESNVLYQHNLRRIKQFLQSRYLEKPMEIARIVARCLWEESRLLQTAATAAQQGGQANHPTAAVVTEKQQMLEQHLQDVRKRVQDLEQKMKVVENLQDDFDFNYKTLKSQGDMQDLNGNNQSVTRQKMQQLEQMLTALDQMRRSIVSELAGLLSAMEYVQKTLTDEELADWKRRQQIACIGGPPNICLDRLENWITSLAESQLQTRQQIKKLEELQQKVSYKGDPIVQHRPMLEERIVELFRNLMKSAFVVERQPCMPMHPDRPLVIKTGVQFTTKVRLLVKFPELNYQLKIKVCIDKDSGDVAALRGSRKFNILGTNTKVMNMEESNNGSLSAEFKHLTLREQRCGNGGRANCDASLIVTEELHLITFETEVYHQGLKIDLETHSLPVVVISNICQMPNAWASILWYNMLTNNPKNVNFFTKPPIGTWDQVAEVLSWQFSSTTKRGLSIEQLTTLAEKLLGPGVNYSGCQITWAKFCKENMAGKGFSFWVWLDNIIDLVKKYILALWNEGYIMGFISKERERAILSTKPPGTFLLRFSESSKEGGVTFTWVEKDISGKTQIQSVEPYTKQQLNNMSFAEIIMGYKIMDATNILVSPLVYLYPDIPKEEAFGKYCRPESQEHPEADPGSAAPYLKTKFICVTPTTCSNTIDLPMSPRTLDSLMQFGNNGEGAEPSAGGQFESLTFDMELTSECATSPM

Row | Compound | IC50 [µM]
1 | Cc1ncsc1-c1ccc(CNC(=O)[C@@H]2C[C@@H](O)CN2C(=O)[C@@H](NC(=O)COCCNC(=O)c2cc3c(o2)C(=O)c2ccccc2C3=O)C(C)(C)C)cc1 | > 30
2 | Cc1ncsc1-c1ccc(CNC(=O)[C@@H]2C[C@@H](O)CN2C(=O)[C@@H](NC(=O)COCCOCCNC(=O)c2cc3c(o2)C(=O)c2ccccc2C3=O)C(C)(C)C)cc1 | 11.4
3 | CN1C(=O)CCC(N2C(=O)c3cccc(NCCCCCC4CCN(CCNC(=O)c5cc6c(o5)C(=O)c5ccccc5C6=O)CC4)c3C2=O)C1=O (stereo not drawn) | 1.7
4 | O=C1CCC(N2C(=O)c3cccc(NCCCCCC4CCN(CCNC(=O)c5cc6c(o5)C(=O)c5ccccc5C6=O)CC4)c3C2=O)C(=O)N1 (stereo not drawn) | 0.9
5 | O=C1CCC(N2C(=O)c3cccc(C#CCCCNC(=O)c4cc5c(o4)C(=O)c4ccccc4C5=O)c3C2=O)C(=O)N1 (stereo not drawn) | 4.2

The remaining lines, values ahead:

Row | IC50 [µM] | Compound
6 | 10.9 | O=C1CCC(N2Cc3c(NCCOCCOCCNC(=O)c4cc5c(o4)C(=O)c4ccccc4C5=O)cccc3C2=O)C(=O)N1 (stereo not drawn)
7 | 15.3 | O=C1CCC(N2C(=O)c3cccc(NCCNC(=O)c4cc5c(o4)C(=O)c4ccccc4C5=O)c3C2=O)C(=O)N1 (stereo not drawn)
8 | 4.6 | O=C1CCC(N2C(=O)c3cccc(NCCCCCNC(=O)c4cc5c(o4)C(=O)c4ccccc4C5=O)c3C2=O)C(=O)N1 (stereo not drawn)
9 | 2.5 | O=C1CCC(N2C(=O)c3cccc(NCCOCCOCCOCCOCCOCCOCCNC(=O)c4cc5c(o4)C(=O)c4ccccc4C5=O)c3C2=O)C(=O)N1 (stereo not drawn)
10 | 2.7 | O=C1CCC(N2C(=O)c3cccc(NCCOCCOCCOCCOCCNC(=O)c4cc5c(o4)C(=O)c4ccccc4C5=O)c3C2=O)C(=O)N1 (stereo not drawn)
11 | 2.6 | O=C1CCC(N2C(=O)c3cccc(NCCOCCOCCOCCNC(=O)c4cc5c(o4)C(=O)c4ccccc4C5=O)c3C2=O)C(=O)N1 (stereo not drawn)
12 | 5.7 | O=C1CCC(N2C(=O)c3cccc(OCCCCNC(=O)c4cc5c(o4)C(=O)c4ccccc4C5=O)c3C2=O)C(=O)N1 (stereo not drawn)
13 | 3.4 | O=C1CCC(N2C(=O)c3ccc(NCCOCCOCCNC(=O)c4cc5c(o4)C(=O)c4ccccc4C5=O)cc3C2=O)C(=O)N1 (stereo not drawn)
